Experimental data collected from several papers.
RPS6KA3 C-terminal kinase domain: Ribosomal protein S6 kinase alpha-3, C-terminal kinase domain (RPS6KA3, Homo sapiens, UniProt P51812)
RPS6KA3: Ribosomal protein S6 kinase alpha-3 (RPS6KA3, Homo sapiens, UniProt P51812)
RPS6KA3 N-terminal kinase domain: Ribosomal protein S6 kinase alpha-3, N-terminal kinase domain (RPS6KA3, Homo sapiens, UniProt P51812)

Compound | target | assay | setting | measurement | value
CN1CCN(C(=O)c2ccc(NC(=O)Nc3ccc(N(C)c4ccnc(Nc5ccc(CS(C)(=O)=O)cc5)n4)cc3)cc2)CC1 | RPS6KA3 C-terminal kinase domain | binding, competition with immobilised ligand | 1 µM | remaining binding | 86%
COc1ccc2oc(-c3ccc4nc(N)oc4c3)c/c(=N\c3ccccc3NC(=O)CCN)c2c1 | RPS6KA3 | binding | 1 µM | remaining binding | 98%
COc1ccc2[nH]c3c4[nH]c5ccc(OC)cc5c4c4c(c3c2c1)C(=O)NC4=O | RPS6KA3 N-terminal kinase domain | binding, competition with immobilised ligand | 1 µM | remaining binding | 21%
C#Cc1cc(-c2cc(Nc3nc(N[C@@H](C)c4ccc(F)cn4)ncc3Cl)n[nH]2)ccc1C=O | RPS6KA3 | enzyme activity, inhibitor | 0.2 µM | inhibition | 39.8%
CCCCC(=O)Nc1ccc(-c2ccc3ncn(CCC)c(=O)c3c2)cn1 | RPS6KA3 C-terminal kinase domain | binding, competition with immobilised ligand | 0.5 µM | remaining binding | 99%
CC(C)S(=O)(=O)c1ccc2nccc(Nc3ccc4sc(C5CCCC5)nc4c3)c2c1 | RPS6KA3 | enzyme activity, inhibitor | 1 µM | activity vs control | 113%
Cc1cc(O)c(-c2ccc([C@@H](C)CN(C)C)cc2)c2c1[nH]c(=O)c1sccc12 | RPS6KA3 C-terminal kinase domain | enzyme activity, inhibitor | 0.1 µM | inhibition | -17.5%
N#Cc1ccc(NC(=O)Nc2ccccc2)cc1 | RPS6KA3 N-terminal kinase domain | cell-free assay, competition with immobilised ligand | 25 µM | remaining binding | 90%
